Source: ChEMBL document CHEMBL1148368, “Synthesis and antitumor activity of quinonoid derivatives of cannabinoids” (2004)

Tests used:
MCF7 = experiment: Inhibition of the growth of MCF-7 mammary cancer cells at 3.125 ug/ml concentration; type: functional; settings: Homo sapiens
Method in brief: (§1)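 Adherent/epithelial cancer cells were grown in RPMI 1640 with 10% heat-inactivated FCS, 2 mM L-glutamine, penicillin and streptomycin at 37 °C in 5% CO2. Cells were seeded at 0.02×10^6 per well with varied quinone concentrations. MTT readout was taken after 3 days. Five replicate wells were used per concentration, in 2–3 repeat experiments. Results are % inhibition versus untreated wells given 0.5% ethanol vehicle.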

Jurkat [1] = experiment: Inhibition of the growth of Jurkat lymphoma cells at 1.56 ug/ml concentration; type: functional; settings: Homo sapiens
Method in brief: (§2)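 Lymphoma cells were suspended in RPMI 1640 with 20% heat-inactivated FCS, 2 mM L-glutamine, penicillin and streptomycin at 37 °C in 5% CO2. Cells were plated at 0.02×10^6 per well with varied quinone concentrations. MTT reduction was measured on day 3. Five replicate wells were used per concentration, in 2–3 repeat experiments. Inhibition is expressed as % versus 0.5% ethanol vehicle wells.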

HT-29 = experiment: Inhibition of the growth of HT-29 colon cancer cells at 3.125 ug/ml concentration; type: functional; settings: Homo sapiens; method in brief: as §1
Raji [2] = experiment: Inhibition of the growth of Raji lymphoma cells at 0.2 ug/ml concentration; type: functional; settings: Homo sapiens; method in brief: as §2
Jurkat [3] = experiment: Inhibition of the growth of Jurkat lymphoma cells at 0.2 ug/ml concentration; type: functional; settings: Homo sapiens; method in brief: as §2
Raji [4] = experiment: Inhibition of the growth of Raji lymphoma cells at 1.56 ug/ml concentration; type: functional; settings: Homo sapiens; method in brief: as §2
Raji [5] = experiment: Inhibition of the growth of Raji lymphoma cells at 12.5-25.0 ug/ml concentration; type: functional, Homo sapiens; method in brief: as §2
Jurkat [6] = experiment: Inhibition of the growth of Jurkat lymphoma cells at 12.5-25.0 ug/ml concentration; type: functional, Homo sapiens; method in brief: as §2
Raji [7] = experiment: Inhibition of the growth of Raji lymphoma cells at 6.25 ug/ml concentration; type: functional; settings: Homo sapiens; method in brief: as §2
SNB-19 = experiment: Concentration of compound required to inhibit the growth of SNB-19 cells; type: functional, cell-based; settings: Homo sapiens; method in brief: as §1

C=C(C)C1CCC(C)=C[C@H]1C1=C(O)C=C(CCCCC)C(=O)C1=O (stereo not given in full)
inhibition at 3.125 µg/mL (MCF7): 50% | inhibition at 1.56 µg/mL (Jurkat [1]): 80% | inhibition at 3.125 µg/mL (HT-29): 50% | inhibition at 0.2 µg/mL (Raji [2]): 50% | inhibition at 0.2 µg/mL (Jurkat [3]): 50% | inhibition at 1.56 µg/mL (Raji [4]): 80%

CCCCCC1=CC(=O)C2=C(OC(C)(C)c3ccc(C)cc32)C1=O
Inhibition (Raji [5]): 50% | Inhibition (Jurkat [6]): 50% | inhibition at 6.25 µg/mL (Raji [7]): 50%

CCCCCC1=CC(=O)C2=C(OC(C)(C)[C@@H]3CC=C(C)C[C@@H]23)C1=O
Concentration (SNB-19): 100 µg/mL
